The list is not random: actives were taken first. Their share in the collection is about 2.4%.
ANO1 activ: activates or potentiates the mouse TMEM16A chloride channel | Q8BHY3 | HEK293 TMEM16A/YFP-H148Q/I152L, iodide quench fluorescence; active compounds read low | B-score at 10 µM | 340,000 tested, 0.3% active;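 active = fluorescence-ratio B-score plate-corrected deviation score at least 3 library SD below zero, with starting fluorescence score within 5 deviations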;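 also: channel opened by trigger with iodide after compound preincubation; score built on the fluorescence ratio of max minus min over baseline; more negative score means more quench and so TMEM16A activation or potentiation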
DNA FID counter: fluorescent intercalator displacement, NS3 helicase counter-screen. DNA fluorescent intercalator displacement, fluorescence. inhibition, % at 7.9 µM. 290,000 tested, 0.17% active; in the data active = inhibition above about 37%;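 also: higher means more ethidium bromide displaced from hairpin DNA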
Apaf1 inhib: human Apaf-1 inhibition. reconstituted apoptosome caspase-3 activity, DEVD-Rh110 fluorescence. inhibition, % at 20 µM. 330,000 tested, 0.71% active; active = inhibition of at least 40% at 20 µM
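System: Apoptosome proteins | Medium: Hepes pH 7.5 with detergent and BSA | Also added: Cytochrome c trigger plus (Z-DEVD)2-Rh110 caspase-3 substrate | Incubation: 30 min compound preincubation, 50 min activation, room temperature | Detection: Rhodamine 110 fluorescence at Ex 480/Em 540 nm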
TMEM16A inh: blocks the mouse calcium-activated chloride channel TMEM16A; Q8BHY3; HEK293 TMEM16A/YFP iodide influx fluorescence, ionomycin; normalized B-score (activity score, 25-100; higher = stronger inhibition) at 10 µM; 310,000 tested, 1.2% active;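 active = ratio plate-corrected score three or more library SD toward inhibition, starting fluorescence score within five deviations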;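 also: score derived from kinetic fluorescence span divided by baseline fluorescence per well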
UBC13 inh: inhibitors of human UBC13 polyubiquitin chain formation. 330,000 tested, 0.47% active. inhibition, % at 20 µM. P61088. TR-FRET; in the data active = inhibition above about 45%, passing the limit was not always enough
Target sequence (P61088 whole entry, looked up): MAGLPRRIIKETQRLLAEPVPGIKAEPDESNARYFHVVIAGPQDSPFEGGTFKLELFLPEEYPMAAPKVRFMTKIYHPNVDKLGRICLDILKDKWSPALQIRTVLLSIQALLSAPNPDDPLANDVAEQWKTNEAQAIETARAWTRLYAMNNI
Hits are given with their value; – = inactive; · = no result shown.

SMILES	ANO1 activ	DNA FID counter	Apaf1 inhib	TMEM16A inh	UBC13 inh
O=[N+]([O-])c1ccc(O)c(-c2cc(C(F)(F)F)nc(-c3ccccc3)n2)c1	–	–	–	100	–
O=[N+]([O-])c1ccc(N2CCNCC2)cc1Sc1nc2ccccc2[nH]1	–	39.5	–	–	–
O=C(Nc1ccccc1)c1ccccc1OCC(O)CN1C(=O)c2ccccc2S1(=O)=O (configuration not stated)	–	–	–	100	–
CC(=O)c1ccc(OCc2cc(C(=O)N3CCC(Oc4ccccc4C)CC3)no2)cc1	–	–	–	100	–
Cc1cc(C)n(CCc2nc(-c3ccc(F)cc3)cs2)n1	–	–	–	–	–
COc1ccc(C(=O)NNC(=S)NC(=O)C(C)(C)C)cc1	–	–	–	25	–
Cc1ccc(S(=O)(=O)N2[C@@H](c3cccc(Cl)c3)C(C(=O)O)=CC[C@H]2c2cccc(Cl)c2)cc1	–	·	–	100	–
CC1=NN(c2ccc(Cl)cc2)C(=O)C1	–	–	–	–	–
COc1ccc(S(=O)(=O)NC2CC(=O)N(c3ccc4c(c3)OCCO4)C2)cc1 (configuration not stated)	–	·	–	–	–
COc1cccc(NC(=O)CN(C)C(=O)c2ccc(OCC3CCCO3)cc2)c1 (configuration not stated)	–	·	–	·	–
Cc1ccc(C(C)C)cc1OCCn1cncn1	–	–	–	–	–
NC(=S)N/N=C1\CC(n2nnn(-c3cccc(Cl)c3)c2=S)C2COC1O2 (configuration not stated)	-5.6	–	–	–	–
Cc1nn(-c2ccccc2)c(Cl)c1C(=O)N1CCN(c2ncnc3c2cnn3-c2ccccc2)CC1	–	–	–	25	–
O=C(O)c1cccc(Cn2c(Cl)c(/C=N/Nc3ccccc3)sc2=O)c1	-35	–	–	–	–
COc1ccccc1OCc1nc(C#N)c(NCCCn2ccnc2)o1	–	–	–	–	–
Cc1cc(C)n(CCc2nc(-c3ccc(C(C)(C)C)cc3)cs2)n1	–	–	–	25	–
COC(=O)c1sc(-c2ccc(C(C)(C)C)cc2)cc1NC(=O)c1ccccc1C(=O)O	–	–	–	100	–
CCCCOc1ccc(/C=C/C(=O)OCC(=O)NC(=O)NCC(C)C)cc1OCC	–	–	–	–	–
Cc1cccc(CN2C(=O)/C(=C\c3ccc(C(=O)NCCN4CCOCC4)cc3)Sc3ccccc32)c1	–	–	–	–	–
CC(=O)Nc1ccc(S(=O)(=O)NCC(=O)N2CCN(S(=O)(=O)c3cccs3)CC2)cc1	-15	·	–	·	–
CCN(CC)S(=O)(=O)c1cccc(C(=O)NCC2CCCO2)c1 (configuration not stated)	–	–	–	–	–
COc1cc(/C=C2/SC(=S)N(CC(=O)O)C2=O)ccc1OC(=O)c1ccco1	-5.3	–	–	–	–
O=C(CSc1nnc(-c2ccccc2)n1C1CCCCC1)Nc1ccc(S(=O)(=O)Nc2ccccn2)cc1	-12	–	–	–	–
Cc1ccc(CCC(=O)Nc2ccccc2C(=O)O)o1	–	–	–	–	–
N/C(=N\OS(=O)(=O)c1ccc2ccccc2c1)c1ccccn1	-25.6	–	·	·	·
SMILES	ANO1 activ	DNA FID counter	Apaf1 inhib	TMEM16A inh	UBC13 inh
CCOc1ccc2nc(NC(=O)Cn3[nH]c(=O)c4ccccc4c3=O)sc2c1	–	–	–	–	–
COc1cc(CNCCc2ccccc2)cc(Br)c1OCC(=O)Nc1ccccc1C	–	43.8	–	–	–
COCCCNC(=O)c1c(-c2ccccc2)noc1C	·	–	–	–	–
CCn1c(=NC(=O)CS(=O)(=O)c2ccc(C)cc2)sc2cccc(OC)c21	–	·	–	100	–
C#CCOCCOCCOCCNc1nc(N2CCN(C(=O)[C@H](CCCCN)n3cc(CCCC)nn3)CC2)nc(N2CCN(C(=O)[C@H](Cc3ccc(O)cc3)n3cc(CCO)nn3)CC2)n1	–	–	–	–	90.5
CCCn1nc(C(=O)Nc2ccc(N3CCOCC3)cc2)c2ccccc2c1=O	–	·	–	·	–
CCOC(=O)c1c(NC(=O)CN(C)C2CCN(C)CC2)sc(C(=O)Nc2ccccc2)c1C	–	37.0	–	–	–
CCOCCCn1c(=S)[nH]c2cc(C(=O)NC3CCCC(C)C3C)ccc2c1=O (configuration not stated)	–	–	–	–	–
CCOc1ccc(-c2nc(CN(Cc3ccccc3)C[C@@H]3CCC(=O)N3)c(C)o2)cc1	–	–	–	–	–

Compound activity as filed in PubChem BioAssay.
